The species named for test [1] is Homo sapiens. The experiment in a line: Selectivity index, ratio of IC50 for human thromboxane A2 receptor alpha to IC50 for human thromboxane A2 receptor beta. In short, it runs like this:
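IC50 at TPα divided by IC50 at TPβ. Both IC50s come from U-46619-stimulated Fluo-4 calcium mobilization in HEK293 cells stably expressing each isoform. Mean ± SD of three separate experiments.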

Test [2] addresses T1, Thromboxane A2 receptor (Homo sapiens, UniProt P21731).
T1 sequence (P21731 whole entry): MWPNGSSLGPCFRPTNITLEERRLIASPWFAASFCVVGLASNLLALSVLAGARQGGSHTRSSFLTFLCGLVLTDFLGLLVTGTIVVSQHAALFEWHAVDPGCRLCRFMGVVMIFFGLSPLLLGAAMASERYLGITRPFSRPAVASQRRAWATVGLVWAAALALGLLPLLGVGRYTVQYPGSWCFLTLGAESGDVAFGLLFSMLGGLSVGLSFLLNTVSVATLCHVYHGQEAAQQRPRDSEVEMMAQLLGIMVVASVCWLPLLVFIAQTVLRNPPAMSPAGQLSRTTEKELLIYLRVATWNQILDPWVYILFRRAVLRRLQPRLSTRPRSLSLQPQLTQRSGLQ
The experiment in a line: Antagonist activity at human thromboxane A2 receptor beta over-expressed in HEK293 cells assessed as inhibition of U-46619-induced intracellular calcium mobilization mobilization by fluorescence assay. The test is classed as functional, cell-based. In short, it runs like this: (§1)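 HEK293 cells stably expressing HA-tagged TPα or TPβ, grown in DMEM/10% FBS. Trypsinized cells washed in Krebs-HEPES buffer, pH 7.4, loaded 1 h with Fluo-4/AM, rinsed, 150,000 cells/well. Compound at 10^-9 to 10^-5 M final, then stimulated with U-46619. Fluorescence read at 538 nm, calibrated to [Ca2+]i with Triton X-100/EGTA. IC50 from concentration-response curves, three independent experiments.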
In general terms: A change in cytosolic calcium serves as a functional read-out for many receptors and channels.

The test system of test [3] is Platelet. The experiment in a line: Antiplatelet activity against human platelets assessed as inhibition of U-46619-induced platelet aggregation at 10 uM after 1 min. In kind it is functional, cell-based.
Test [4] addresses T1, Thromboxane A2 receptor. As to the kind of experiment: Antagonist activity at human thromboxane A2 receptor alpha over-expressed in HEK293 cells assessed as inhibition of U-46619-induced intracellular calcium mobilization by fluorescence assay. In kind it is functional, cell-based. In short, it runs like this: as §1
A short description of test [5]: Antiplatelet activity against human platelets assessed as inhibition of U-46619-induced platelet aggregation at 1 uM after 1 min. The test is classed as functional, cell-based. The essentials: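 Human platelet-rich plasma is taken from donors free of medication for at least 14 days, obtained at 100×g for 10 min, and adjusted to […] with platelet-poor plasma. Platelets incubated with test sample or 0.1% DMSO at 37 °C for 1 min, then U-46619 added to trigger aggregation. Aggregation measured by light transmission. Means ± SD, n ≥ 2.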

The source made the active and inactive calls. The rule behind the calls is not given here.

One may read the IC50 as the midpoint of a concentration-inhibition curve. For `CCCCCNC(=O)NS(=O)(=O)c1cc(C#N)ccc1Nc1cccc(C)c1`, the Ratio IC50 in test [1] was found to be 1.3. Besides, the figures for the concentration for half-maximal inhibition (IC50) in test [2] and in test [4] were 2.33 µM and 2.95 µM, respectively. In addition, the inhibition result in test [3] is “Active”.
Turning to `Cc1cccc(Oc2ccc(C#N)cc2S(=O)(=O)NC(=O)NC(C)C)c1`, the Ratio IC50 in test [1] is 1.4. For the same compound, the IC50 in test [2] was determined as 1.69 µM; in test [4], 2.38 µM. Moreover, the inhibition result in test [3] is “Active”.
In the case of `Cc1ccccc1Oc1ccc(C#N)cc1S(=O)(=O)NC(=O)NC(C)(C)C`, the IC50 in test [5] was determined as 0.966 µM; in test [2], 1.47 µM; in test [4] it was 3.69 µM. For the same compound, in test [3], the inhibition result is “Active”.
Consider `Cc1ccc(Nc2ccc(C#N)cc2S(=O)(=O)NC(=O)NC(C)C)cc1`, for which the Ratio IC50 in test [1] was determined as 0.9. Further, the IC50 in test [2] came out at 4.22 µM; in test [4], 4.11 µM. Moreover, in test [3], the inhibition entry was “Active”.
Take `Cc1ccc(Nc2ccc([N+](=O)[O-])cc2S(=O)(=O)NC(=O)NC(C)(C)C)cc1`: the Ratio IC50 in test [1] was 1.1. In addition, the IC50 in test [5] came to 0.509 µM; in test [2], 0.62 µM; in test [4], 0.7 µM.
For `Cc1ccc(Nc2ccc(C#N)cc2S(=O)(=O)NC(=O)NC(C)(C)C)cc1`, the IC50 amounted to 0.504 µM in test [5], 1.04 µM in test [2] and 0.85 µM in test [4]. Moreover, the inhibition entry in test [3] is “Active”.
For the compound `CC(C)(C)NC(=O)NS(=O)(=O)c1cc(C#N)ccc1Oc1ccc(F)cc1`, in test [1], the Ratio IC50 came out at 1.2. Further, the half-maximal inhibitory concentration (IC50) in test [2] was 3.89 µM; in test [4] it was 4.35 µM.
For `CC(C)NC(=O)NS(=O)(=O)c1cc(C#N)ccc1Oc1ccc(I)cc1` the same measures were 1, 9.49 µM and 9.52 µM.
Taken in the same sequence, the figures for `CCCCCNC(=O)NS(=O)(=O)c1cc(C#N)ccc1Oc1ccc(Cl)cc1` were 0.9, 8.72 µM and 8.64 µM.
For `CC(C)(C)NC(=O)NS(=O)(=O)c1cc(C#N)ccc1Oc1ccc(I)cc1` the same measures were 0.9, 5.54 µM and 5.52 µM.
In the case of `CCCCCNC(=O)NS(=O)(=O)c1cc(C#N)ccc1Nc1ccccc1C`, the Ratio IC50 in test [1] was 0.4. Besides, the figures for the IC50 in test [2] and in test [4] were 7.85 µM and 3.19 µM, respectively. For the same compound, the inhibition result in test [3] was “Active”.
Turning to `CCCCCNC(=O)NS(=O)(=O)c1cc(C#N)ccc1Oc1ccc(I)cc1`, in test [1], the Ratio IC50 was 1. Also, the figures for the IC50 in test [2] and in test [4] were 9.49 µM and 9.52 µM, respectively.
Taken in the same sequence, the figures for `CC(C)(C)NC(=O)NS(=O)(=O)c1cc(C#N)ccc1Oc1ccc(Br)cc1` were 1.1, 5.31 µM and 5.88 µM.
For the compound `Cc1cccc(Nc2ccc(C#N)cc2S(=O)(=O)NC(=O)NC(C)(C)C)c1`, the Ratio IC50 in test [1] worked out at 0.7. For the same compound, the IC50 in test [5] amounted to 0.726 µM; in test [2], 2.2 µM; in test [4], 1.59 µM. Further, the inhibition result in test [3] was “Active”.
`CCCCCNC(=O)NS(=O)(=O)c1cc(C#N)ccc1Nc1ccc(F)cc1`: the Ratio IC50 in test [1] was found to be 1.05. In addition, the values for the half-inhibitory concentration (IC50) in test [2] and in test [4] were 6.45 µM and 6.78 µM, respectively.
`CCCCCNC(=O)NS(=O)(=O)c1cc(C#N)ccc1Oc1ccccc1C`: in test [1], the Ratio IC50 worked out at 1.3. Besides, the IC50 worked out at 1.78 µM in test [2] and 2.24 µM in test [4]. Further, in test [3], the inhibition entry is “Active”.
Regarding `CCCCCNC(=O)NS(=O)(=O)c1cc(C#N)ccc1Oc1cccc(C)c1`, the Ratio IC50 in test [1] was determined as 2. Besides, the values for the IC50 in test [2] and in test [4] were 0.68 µM and 1.33 µM, respectively. In addition, the inhibition entry in test [3] is “Active”.
In the case of `CCCCCNC(=O)NS(=O)(=O)c1cc(C#N)ccc1Oc1ccc(F)cc1`, the Ratio IC50 in test [1] amounted to 0.9. The IC50 in test [2] came to 9.53 µM; in test [4] it was 9.43 µM.
In the case of `Cc1ccccc1Nc1ccc(C#N)cc1S(=O)(=O)NC(=O)NC(C)(C)C`, the IC50 was 0.971 µM in test [5], 4.78 µM in test [2] and 2.75 µM in test [4]. In addition, in test [3], the inhibition entry is “Active”.
With `CCCCCNC(=O)NS(=O)(=O)c1cc(C#N)ccc1Oc1ccc(Br)cc1`, the Ratio IC50 in test [1] is 0.9. The values for the IC50 in test [2] and in test [4] were 9.54 µM and 8.52 µM, respectively.
As for `CC(C)NC(=O)NS(=O)(=O)c1cc(C#N)ccc1Nc1ccc(F)cc1`, the Ratio IC50 in test [1] was 1.04. Besides, the half-inhibitory concentration (IC50) in test [2] turned out to be 7.83 µM; in test [4] it was 8.17 µM.
`CC(C)NC(=O)NS(=O)(=O)c1cc(C#N)ccc1Oc1ccc(F)cc1`: the Ratio IC50 in test [1] is 1. For the same compound, the IC50 in test [2] is 9.3 µM; in test [4], 9.62 µM.
With `CCCCCNC(=O)NS(=O)(=O)c1cc(C#N)ccc1Oc1ccc(C)cc1`, the Ratio IC50 in test [1] is 1.4. Besides, the figures for the IC50 in test [2] and in test [4] were 0.63 µM and 0.9 µM, respectively. The inhibition result in test [3] was “Active”.
As for `CC(C)NC(=O)NS(=O)(=O)c1cc(C#N)ccc1Oc1ccc(Cl)cc1`, the Ratio IC50 in test [1] came to 1.1. Besides, the IC50 in test [2] was determined as 8.49 µM; in test [4], 9.46 µM.
As for `Cc1ccccc1Nc1ccc(C#N)cc1S(=O)(=O)NC(=O)NC(C)C`, in test [1], the Ratio IC50 came to 0.7. Besides, the concentration for half-maximal inhibition (IC50) in test [2] was found to be 10.1 µM; in test [4], 7.24 µM. In addition, the inhibition entry in test [3] was “Active”.
Taken in the same sequence, the figures for `Cc1ccc(Oc2ccc(C#N)cc2S(=O)(=O)NC(=O)NC(C)C)cc1` were 2.3, 1.35 µM, 3.05 µM and “Active”.
For `CCCCCNC(=O)NS(=O)(=O)c1cc(C#N)ccc1Nc1ccc(C)cc1` the same measures were 0.5, 2.06 µM, 1.04 µM and “Active”.
Take `CC(C)(C)NC(=O)NS(=O)(=O)c1cc(C#N)ccc1Oc1ccc(Cl)cc1`: the Ratio IC50 in test [1] was 1.1. Besides, the values for the IC50 in test [2] and in test [4] were 5.27 µM and 5.64 µM, respectively.
For the compound `Cc1ccc(Oc2ccc(C#N)cc2S(=O)(=O)NC(=O)NC(C)(C)C)cc1`, the figures for the IC50 in test [5], in test [2] and in test [4] were 0.649 µM, 0.68 µM and 0.75 µM, respectively. Also, in test [3], the inhibition result is “Active”.
In the case of `Cc1cccc(Nc2ccc(C#N)cc2S(=O)(=O)NC(=O)NC(C)C)c1`, the Ratio IC50 in test [1] was determined as 1. In addition, the IC50 in test [2] was found to be 9.11 µM; in test [4], 9.5 µM. In test [3], the inhibition entry is “Active”.
Turning to `CC(C)(C)NC(=O)NS(=O)(=O)c1cc(C#N)ccc1Nc1ccc(F)cc1`, in test [1], the Ratio IC50 was 0.95. For the same compound, the IC50 turned out to be 4.91 µM in test [2] and 4.64 µM in test [4].
On to `Cc1ccccc1Oc1ccc(C#N)cc1S(=O)(=O)NC(=O)NC(C)C`, for which the Ratio IC50 in test [1] was found to be 1.4. Moreover, the IC50 in test [2] was determined as 6.13 µM; in test [4] it was 8.68 µM. Further, the inhibition entry in test [3] was “Active”.
As for `Cc1cccc(Oc2ccc(C#N)cc2S(=O)(=O)NC(=O)NC(C)(C)C)c1`, the IC50 in test [5] was 0.705 µM; in test [2] it was 0.69 µM; in test [4], 1.05 µM. Moreover, the inhibition entry in test [3] was “Active”.
Regarding `CC(C)NC(=O)NS(=O)(=O)c1cc(C#N)ccc1Oc1ccc(Br)cc1`, the Ratio IC50 in test [1] amounted to 1. The IC50 was found to be 9.13 µM in test [2] and 9.47 µM in test [4].

The values above are taken from ChEMBL document CHEMBL2401731, “Synthesis and pharmacological evaluation of 2-aryloxy/arylamino-5-cyanobenzenesulfonylureas as novel thromboxane A₂ receptor antagonists” (Eur J Med Chem, 2013).
